Shown are actives, neighbours in structure and some others; about 5.6% of the full set was active somewhere.
GRIN3A LBD mod – NR3A (human) ligand-binding domain modulation; Tm shift relative to glycine control, % at 25 µM; NR3A LBD differential scanning fluorimetry, Tm shift; 0% = protein alone, 100% = glycine-bound protein; hit rate 2.5% among 340,000;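 active = melting temperature shift of at least 10% of the positive control shift, at one fixed dose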
CHOP inhibitor – inhibitors of CHOP induction in ER stress response. AID 2732. CHO-K1 CHOP-promoter luciferase, tunicamycin-induced, 15-18 h. inhibition, % at 10 µM. hit rate 3.8% among 220,000;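 active = compounds that reduced the stress-induced luciferase reporter signal by more than about 70% of percent inhibition, limit read from the data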;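 also: 0% = tunicamycin plus vehicle and 100% = wells without tunicamycin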
MPTP inh – permeability transition pore inhibition; hit rate 1.4% among 360,000; isolated mouse mitochondria, Ca2+ swelling absorbance, 30 min; inhibition, % at 10 µM;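 active = inhibition of 50% or more, scaled per plate between neutral and stimulator controls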;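 also: 0% = DMSO wells given calcium and 100% = 1 mM EGTA wells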
aDG glyco act – alpha-DG glycosylation activation; Pro5-aDG cells, alpha-DG glycosylation AlphaScreen (IIH6); 0% Pro5, 100% B10-LARGE cell signal; activation, % at 10 µM; hit rate 0.22% among 360,000;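 active = activation of at least 8% versus controls, or a plate z-score of at least 8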;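 also: Pro5 are CHO cells carrying HIG-tagged alpha-DG that lacks glycosylation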
UPR XBP1 act – activators of adaptive arm of unfolded protein response (XBP1). CHO-XBP1 luciferase reporter, IRE1-XBP1 UPR activation, luminescence; percent of tunicamycin response, DMSO as zero. activation, % at 20 µM. hit rate 0.33% among 330,000. AID 463104;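 active = versus positive control, 20 µM dose yields 30% or more activation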;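 also: 100% = tunicamycin at 10 µg/mL and 0% = DMSO only wells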
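Material: CHO cell line with stable XBP1 luciferase reporter; schedule: 16-18 h cell attachment at 37 °C, then 6 h compound exposure; signal: glow luminescence from Steady-Glo reagent; medium: serum-containing F12 medium, 10% FBS; benchmarks: tunicamycin 10 µg/mL and vehicle-only wells; read-out: percent activation relative to tunicamycin reference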
UPR CHOP act – activators of apoptotic arm of unfolded protein response (CHOP); CHO-CHOP luciferase reporter, UPR activation, luminescence; percent of tunicamycin response over DMSO baseline; activation, % at 10 µM; hit rate 0.34% among 330,000; AID 449763;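 active = at 10 µM dose, activation of 40% or more, normalized to positive control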;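 also: 100% = tunicamycin at 10 µg/mL and 0% = DMSO alone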
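Material: CHO-CHOP cells, stable luciferase reporter of PERK-eIF2a-CHOP signalling; quantity: 500 reporter cells seeded per well; buffer or medium: F12 medium containing 10% fetal bovine serum; compound: one dose, 10 µM in 0.5% DMSO; incubation: 6 h compound treatment, 37 °C; measured by: Steady-Glo luciferase luminescence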
An asterisk follows results filed as active; nt = no result shown.

SMILES	GRIN3A LBD mod	CHOP inhibitor	MPTP inh	aDG glyco act	UPR XBP1 act	UPR CHOP act
Cc1cc(C(=O)CSc2nc3ccccc3c(=O)n2C)c(C)n1CC1CCCO1 (stereo not given)	nt	74*	nt	nt	nt	nt
CN(C)C(=O)c1cc(C(=O)c2ccc(C(F)(F)F)cc2)c[nH]1	-1	nt	1	0	6	5
Cc1ccc(OCC(=O)c2cc(C)n(CC(F)(F)F)c2C)c([N+](=O)[O-])n1	2	21	0	0	-5	1
O=C(Nc1ccc(-c2cn3ccsc3n2)cc1)C1COc2ccccc2O1 (stereo not given)	24*	27	-1	0	-3	4
CCOc1ccc(/C=N/NC(=O)c2ccccc2O)cc1CN1CC2CC(C1)c1cccc(=O)n1C2 (stereo not given)	-1	nt	0	0	2	4
COc1ccccc1NC(=O)c1ccc(NC(=O)c2ccco2)cc1	-4	nt	0	0	2	0
FC(F)C(F)(F)Oc1cccc(Nc2nccn3c(-c4cccc5ccccc45)cnc23)c1	nt	nt	-1	1	nt	nt
Cc1ccc2oc(/N=C(\N)NC(=O)C(C)(C)C)nc2c1	-1	86*	-3	0	-10	-8
O=C(Cc1ccccn1)c1ccc(Cl)cc1	1	nt	-2	0	3	6
CCOC(=O)Nc1ccc2c(COC(=O)CNS(=O)(=O)c3cccc(Br)c3)cc(=O)oc2c1	26*	-1	3	0	-2	1
COc1ccc(N(C)S(=O)(=O)c2cccc(C(=O)NCC(c3cccs3)N(C)C)c2)cc1 (stereo not given)	-1	nt	0	0	-3	1
COC(=O)c1sccc1NC(=S)N1CCN(c2cc(C)ccc2C)CC1	-2	7	3	0	-4	0
CCOc1ccc(-c2cc(CCCC(=O)NCc3cccnc3)no2)cc1	0	80*	-1	3	-1	0
COc1cc(/C=C2\SC(=O)N(c3ccc(Cl)cc3)C2=O)cc([N+](=O)[O-])c1O	14*	105*	2	1	nt	nt
O=C(c1ccc(F)cc1)C1CCN(C(=S)Nc2ccc(F)cc2)CC1	-1	nt	1	0	-6	-1
NC(=S)c1cc2ccc(O)cc2oc1=O	2	-3	-6	0	nt	nt
Cc1ccc2nsnc2c1NC(=O)Cc1ccc(Cl)cc1	-2	31	-1	0	-1	3
CCOc1ccc(Br)cc1S(=O)(=O)Nc1ccc(C(=O)OCC(=O)Nc2ccc(C#N)cc2)cc1	14*	18	9	0	3	-1
CC(C)c1cccc(-c2ccc3c(c2)S(=O)(=O)c2cccc(C(=O)O)c2C3=O)c1	24*	nt	0	0	-1	0
CCCNC(=O)CNC(=O)c1ccc(C#N)cc1	-2	nt	-1	0	2	1
CCCCNc1c(-c2ccc(SC3CCCCC3)c(OC)c2)nc2ccc(C)cn12	-10	nt	6	2	-3	1
CC(C)CN1C(=S)SC(C)(C)C1n1oc(=O)n(-c2ccccc2)c1=O (stereo not given)	-4	4	15	1	-2	0
CCOc1ccc(-n2c(N)c(-c3nc4ccccc4[nH]3)sc2=S)cc1	-1	81*	-3	0	-1	0
CC(C)(C)c1ccc(C(=O)NCC(=O)OCC(=O)Nc2nc(-c3ccc(F)cc3)cs2)cc1	10*	73*	4	0	-1	2
O=C(CC1C=Cc2ccccc2N1C(=O)c1ccccc1)c1ccccc1 (stereo not given)	10*	-7	0	0	-8	1
SMILES	GRIN3A LBD mod	CHOP inhibitor	MPTP inh	aDG glyco act	UPR XBP1 act	UPR CHOP act
CCCc1cc(=O)[nH]c(SCC(=O)Nc2ccc(N3CCCCC3)cc2)n1	-2	nt	0	0	-3	-1
Cn1c(/C(C#N)=C(\O)COc2ccc3ccccc3c2)nc2ccccc21	-2	93*	3	0	0	-6
COc1ccccc1NC(=O)c1ccc2[nH]c(C)c(C)c2c1	20*	nt	1	0	5	6
Cc1cc(S(=O)(=O)N2CCOCC2)ccc1OCC(=O)N1CCCC1	0	nt	-1	0	3	-2
CCC1CCCCN1Cc1nc2c(c(=O)n(C)c(=O)n2C)n1Cc1ccccc1 (stereo not given)	4	83*	0	0	-1	0
COc1ccccc1C(C)NC(=O)CCNC(=O)c1ccc(Cl)cc1 (stereo not given)	-1	nt	-1	0	-3	-3
COC(=O)Oc1ccc(/C=N/NC(=O)CSCc2ccc(Cl)cc2)cc1OC	-3	78*	8	2	-1	-1
O=C(N/N=C/c1cccc([N+](=O)[O-])c1)c1c[nH]c2ccccc12	27*	-37	3	0	2	6
Cc1ccc(C2=Nc3ccccc3N=C(c3ccco3)C2)c(O)c1	2	72*	-4	1	-7	-4
O=C(COC(=O)c1cc(Br)ccc1Cl)NC1CCCC1	-3	10	-4	0	0	3
Cc1ccc(NS(=O)(=O)c2ccc(Cl)c(NC(=S)NC(=O)C3CCCCC3)c2)cc1Cl	33*	96*	27	0	4	1
COc1ccc(CC(=O)OCC(=O)N2N=C(c3ccccc3)CC2c2ccc(OC)cc2)cc1 (stereo not given)	-1	5	1	0	-1	1
Cc1ccc(C)c(NC(=O)CN(C)C(=O)c2ccccc2Cc2ccccc2)c1	0	nt	0	1	-4	-1
CCSc1nnc(NC(=O)c2cc(-c3ccc(C)c(C)c3O)n[nH]2)s1	0	88*	6	0	nt	nt
COc1ccc(CNC(=O)c2sc(=O)n(Cc3ccccc3OC)c2C)cc1	nt	nt	0	0	nt	nt
CCCCN(C)C(=O)c1sc(=O)n(Cc2c(C)cccc2C)c1C	nt	nt	-1	0	nt	nt
CCc1ccc(-c2nc(NC(=O)c3ccc(OCC(=O)Nc4ccc(F)cc4)c(OC)c3)sc2C)cc1	2	27	-2	0	-4	0
CCCCCCCCCC[N+](C)(C)CC/C=C1/c2ccccc2Sc2ccc(Cl)cc21	22*	nt	-1	0	3	0
O=C(Nc1ccc(NC(=O)c2ccco2)nc1)c1ccco1	-5	-12	-1	0	-4	-2
CCCOC(=O)c1ccc(Oc2c(-c3ccc(OC)cc3O)n[nH]c2C)cc1	9	91*	2	0	1	1
Cn1c(-c2c(N)n(CCc3ccccc3)c3nc4ccccc4nc23)nc2ccccc21	11*	-44	2	1	0	12
COc1ccccc1/C=C/C(=O)N1CCN(S(=O)(=O)c2cc(C)ccc2C)CC1	0	nt	-2	0	-1	1
Cc1ccc(C2=NC(C)(C)N=C2SCC(=O)Nc2ccc(Cl)cc2)cc1	-8	69	10	1	1	1
CN(C)C(=S)NC(=S)Nc1ccc2ccccc2c1	21*	nt	5	0	nt	nt

Bioassay records: PubChem BioAssay, several laboratories
